The results in this text go back to ChEMBL document CHEMBL4041524, “Synthesis and Characterization of a Novel γ-Aminobutyric Acid Type A (GABAA) Receptor Ligand That Combines Outstanding Metabolic Stability, Pharmacokinetics, and Anxiolytic Efficacy” (J Med Chem, 2016).

The source made the active and inactive calls. The calls are words filed in the database; no cut-off is given here.

The target of series [1] is T1, GABA-A receptor; alpha-3/beta-3/gamma-2 (Homo sapiens, UniProt P18507+P28472+P34903).
T1 sequence (P18507 whole entry): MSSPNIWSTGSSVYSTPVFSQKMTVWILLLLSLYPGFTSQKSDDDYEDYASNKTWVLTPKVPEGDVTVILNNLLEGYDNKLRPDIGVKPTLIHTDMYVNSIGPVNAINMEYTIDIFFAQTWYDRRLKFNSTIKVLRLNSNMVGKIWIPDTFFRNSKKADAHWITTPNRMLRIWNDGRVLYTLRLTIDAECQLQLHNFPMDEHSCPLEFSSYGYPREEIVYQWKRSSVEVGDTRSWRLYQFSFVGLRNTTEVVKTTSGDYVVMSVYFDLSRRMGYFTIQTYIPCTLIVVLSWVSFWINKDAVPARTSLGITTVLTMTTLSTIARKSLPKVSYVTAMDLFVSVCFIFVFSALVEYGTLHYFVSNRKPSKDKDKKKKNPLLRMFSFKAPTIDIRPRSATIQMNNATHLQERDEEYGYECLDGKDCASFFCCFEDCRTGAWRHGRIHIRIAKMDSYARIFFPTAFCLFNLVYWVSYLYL
T1 sequence (P28472 whole entry): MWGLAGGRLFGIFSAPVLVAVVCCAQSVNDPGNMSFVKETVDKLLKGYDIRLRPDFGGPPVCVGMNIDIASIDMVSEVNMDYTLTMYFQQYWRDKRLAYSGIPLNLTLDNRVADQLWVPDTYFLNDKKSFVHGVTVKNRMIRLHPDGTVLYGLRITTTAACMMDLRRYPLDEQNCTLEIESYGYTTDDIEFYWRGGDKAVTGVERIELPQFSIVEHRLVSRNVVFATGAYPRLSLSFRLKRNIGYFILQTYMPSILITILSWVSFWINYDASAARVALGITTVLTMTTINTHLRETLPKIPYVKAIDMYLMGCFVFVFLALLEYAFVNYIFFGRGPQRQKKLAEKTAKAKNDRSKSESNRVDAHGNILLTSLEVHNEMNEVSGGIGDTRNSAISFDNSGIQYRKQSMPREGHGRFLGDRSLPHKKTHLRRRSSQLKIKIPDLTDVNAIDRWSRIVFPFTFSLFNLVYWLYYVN
T1 sequence (P34903 whole entry): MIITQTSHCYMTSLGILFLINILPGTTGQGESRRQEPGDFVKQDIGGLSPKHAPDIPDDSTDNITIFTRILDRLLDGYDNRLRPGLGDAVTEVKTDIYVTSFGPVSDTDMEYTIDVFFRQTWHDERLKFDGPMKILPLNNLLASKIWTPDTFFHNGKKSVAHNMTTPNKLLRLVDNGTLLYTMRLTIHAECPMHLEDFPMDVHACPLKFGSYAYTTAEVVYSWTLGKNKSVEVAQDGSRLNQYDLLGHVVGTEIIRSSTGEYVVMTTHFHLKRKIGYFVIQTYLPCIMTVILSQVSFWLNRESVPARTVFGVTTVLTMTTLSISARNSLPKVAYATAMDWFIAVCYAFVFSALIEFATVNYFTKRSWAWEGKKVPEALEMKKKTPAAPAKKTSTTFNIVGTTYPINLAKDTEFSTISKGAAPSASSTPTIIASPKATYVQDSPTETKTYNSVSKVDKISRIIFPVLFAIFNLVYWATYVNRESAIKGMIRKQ
Kind of series: Binding affinity to human GABAA alpha3beta3gamma2 receptor expressed in HEK293 cells assessed as GABA-induced membrane potential change preincubated for 3 mins followed by addition of GABA measured after 3 mins by FLIPR assay. The series is classed as cell-based. The gist of the method: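 Stably transfected HEK293T cells expressing α1β3γ2 (n = 2) or α3β3γ2 (n = 1) GABAARs. Membrane potential was read as fluorescence changes on a FLIPR Tetra, and EC50 was derived.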

The subject of another series is Plasma. Kind of series: Fraction unbound in rat plasma by equilibrium dialysis method. The series is classed as ADME, cell-free. The gist of the method: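 Fraction unbound was determined in vitro by equilibrium dialysis with rat plasma protein and rat brain.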
Series [2] is described as follows: Half life in femoral artery/vein cannulated Sprague-Dawley rat at 1 mg/kg, iv administered […] as single dose by LC-MS/MS analysis. As to conditions: in vivo. The series is classed as ADME, organism-based. The gist of the method:
(§1)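 Male Sprague-Dawley rats (n = 3 per time point) were dosed 1 mg/kg i.v. or 10 mg/kg i.p. Plasma concentrations were measured at set time points. Clearance, Vdss and T½ came from the i.v. arm, and AUC, Cmax and Tmax from the i.p. arm.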

In a further series the test system is Liver. Kind of series: Metabolic stability in mouse liver microsomes assessed as compound remaining at 4 uM measured after 30 mins in presence of NADPH by LC-MS/MS analysis. The note with it: 0.5 h. It is filed as ADME, microsome. The gist of the method:
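Human, mouse or rat liver microsomes were incubated with compound at 4 μM final for 30 min at 37 °C (n = 1). Percent of parent remaining was quantified by LC-MS/MS.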

Series [3] relates to Mus musculus. Kind of series: Toxicity in Swiss mouse assessed as change in motor coordination by measuring number of falls from the rotating rod at 10 mg/kg, ip administered 30 mins prior to testing measured for 2 mins by rotarod test relative to control. The series is classed as organism-based. The note with it: in vivo. The gist of the method:
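The same mice used for marble burying were placed on a rotarod at 4 r.p.m. for 2 min. No fall was scored success, one fall partial, and two falls failure.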

Series [4] is described as follows: AUC in femoral artery/vein cannulated Sprague-Dawley rat at 10 mg/kg, ip administered […] as single dose by LC-MS/MS analysis. It is filed as ADME, organism-based. The note with it: in vivo. The gist of the method: as §1
The target of series [5] is GABA-A receptor; alpha-3/beta-3/gamma-2 (Homo sapiens) (UniProt P18507+P28472+P34903). Kind of series: Modulation of recombinant GABA alpha3beta3gamma2 receptor (unknown origin) expressed in Xenopus laevis oocytes assessed as change in GABA-induced EC(3 to 6) current at 1 uM by two-electrode voltage clamp assay. The series is classed as cell-based. The gist of the method:
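Xenopus laevis oocytes expressing α1, α2, α3 or α5 β3γ2 GABAARs were recorded by two-electrode voltage clamp. Modulation of the GABA EC3-6 current (taken as 100%) was tested at 100 nM, 1 μM and 10 μM in the same cells. Values are mean ± SEM, n = 3–4.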

A short description of series [6]: Total plasma concentration in Sprague-Dawley rat at 10 mg/kg, po measured after 60 mins by LC-MS/MS analysis. It is filed as ADME, organism-based. The gist of the method: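 Sprague-Dawley rats (n = 3 per time point) were given 10 mg/kg p.o. Total plasma concentrations were taken at 15, 30, 60 and 120 min. Brain levels of the dosed ligand and of the carboxylic acid metabolite were taken at 60 or 120 min.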

Series [7] concerns Mus musculus. Kind of series: Anxiolytic-like activity in Swiss Webster mouse marble burying model of anxiety assessed as suppression of marble burying activity at 30 mg/kg, ip administered 30 mins prior to test relative to vehicle-control. It is filed as functional, organism-based. The gist of the method: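 Male NIH Swiss Webster mice (n = 10) received vehicle or compound at 10 or 30 mg/kg i.p. 30 min before marble burying testing. Sedation-like behaviour was noted by observation. Analysis was ANOVA with Dunnett's test vs vehicle.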

Turning to `C#Cc1ccc2c(c1)C(c1ccccn1)=NCc1c(-c3cnco3)ncn1-2`, in series [1], the EC50 turned out to be 937 nM. Besides, in the series with Plasma, the Fu is listed as 25.9%. This compound also gave a half-life in [2] of 1.4 h. For the same compound, the Stability in the series with Liver is 90%. The Activity entry was “Toxic” with Mus musculus [3] and 188% in series [5]. The compound also gave an AUC in [4] of 16.5 µM·h. The concentration at 1 h in series [6] was 3.91 µM. For the same compound, the result with Mus musculus [7] was Active.
